# Assay results taken from ChEMBL document CHEMBL2176871, “Development of ligands at γ-aminobutyrric acid type A (GABAA) receptor subtype as new agents for pain relief” (Bioorg Med Chem, 2011).
# pKi: −log10 of the molar value. Active and inactive are the calls of the source.
# How the values were obtained:
# Bos taurus = species: Bos taurus; experiment: Displacement of [3H]Ro151788 from GABA(A)/BzR in bovine cerebral cortex membrane at 10 uM; assay type: cell membranes
# Method in brief: (§1)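 Bovine cerebral cortex membranes in 50 mM Tris-citrate pH 7.4; [3H]flumazenil displacement. Compounds first tested at a fixed 10 µM; Ki determined only when inhibition exceeded 80%, using at least six concentrations. Five experiments run in triplicate; IC50 obtained by iterative curve fitting and converted to Ki with the Cheng–Prusoff equation.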
# [1] = Displacement of [3H]Ro151788 from GABA(A)/BzR in bovine cerebral cortex membrane; assay type: cell membranes, Bos taurus; method in brief: as §1
# Mus musculus [2] = experiment: Antihyperalgesic activity Swiss albino mouse […] assessed as licking latency time at 30 mg/kg, po after 60 mins by hot plate test (reference value: 16.6 +/- 0.8 secs); assay type: functional
# Method in brief: (§2)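 Hot plate at 52.5 ± 0.1 °C in non-diabetic male Swiss mice. Latency to licking of fore or hind paws was timed before dosing and every 15 min up to 60 min after oral dosing. Mice with pretest latencies below 12 s or above 18 s were excluded. Cut-off was 45 s.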
# Mus musculus [3] = experiment: Antihyperalgesic activity against streptozotocin-induced hyperalgesia in Swiss albino mouse […] assessed as licking latency time at 30 mg/kg, po after 45 mins by hot plate test (reference value: 8.8 +/- 0.7 secs); assay type: functional
# Mus musculus [4] = experiment: Antihyperalgesic activity Swiss albino mouse […] assessed as licking latency time at 30 mg/kg, po after 45 mins by hot plate test (reference value: 16.6 +/- 0.8 secs); assay type: functional; method in brief: as §2
# Mus musculus [5] = experiment: Antihyperalgesic activity against streptozotocin-induced hyperalgesia in Swiss albino mouse […] assessed as licking latency time at 30 mg/kg, po after 30 mins by hot plate test (reference value: 8.8 +/- 0.7 secs); assay type: functional
# Mus musculus [6] = experiment: Antihyperalgesic activity Swiss albino mouse […] assessed as licking latency time at 30 mg/kg, po after 30 mins by hot plate test (reference value: 16.6 +/- 0.8 secs); assay type: functional; method in brief: as §2
# Mus musculus [7] = experiment: Antihyperalgesic activity against streptozotocin-induced hyperalgesia in Swiss albino mouse […] assessed as licking latency time at 30 mg/kg, po after 15 mins by hot plate test (reference value: 8.8 +/- 0.7 secs); assay type: functional
# Mus musculus [8] = experiment: Antihyperalgesic activity Swiss albino mouse […] assessed as licking latency time at 30 mg/kg, po after 15 mins by hot plate test (reference value: 16.6 +/- 0.8 secs); assay type: functional; method in brief: as §2
# Mus musculus [9] = experiment: Anxiolytic-like activity in Swiss albino mouse at 30 mg/kg, po after 30 mins by light/dark box test; assay type: functional, organism-based; parameters: dose 30 mg/kg
# Method in brief: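 Male Swiss mice tested in a two-compartment light/dark box. Transfers between compartments and time spent in the lit side recorded. Compound given po 30 min before testing, in 10 ml/kg; flumazenil given i.p. for antagonism; 8 mice per group.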
# Mus musculus [10] = experiment: Antihyperalgesic activity against streptozotocin-induced hyperalgesia in Swiss albino mouse […] assessed as licking latency time at 30 mg/kg, po after 60 mins by hot plate test (reference value: 8.8 +/- 0.7 secs); assay type: functional
# Mus musculus [11] = experiment: Analgesic activity in Swiss albino mouse abdominal constriction model assessed as decrease in number of acetic acid-induced writhing at 30 to 60 mg/kg, po after 30 mins; assay type: functional, organism-based; conditions: Abdomen
# Method in brief: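 Male Swiss albino mice (23–30 g). Compounds given po in 1% CMC vehicle 30 min before the test. Acetic acid 0.6% injected i.p. at 10 ml/kg. Stretching movements were counted for 10 min, starting 5 min after the acetic acid injection. 8–15 mice per group.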
# Mus musculus [12] = experiment: Anticonvulsant activity in Swiss albino mouse […] assessed as protection against intraperitoneally administered pentylenetetrazol-induced seizures at 10 mg/kg, po after 30 mins; assay type: functional
# Method in brief: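 Male Swiss albino mice. Compounds given po and PTZ 90 mg/kg injected 30 min later; PTZ was dissolved in 0.9% NaCl saline. Clonic generalized convulsions were recorded over 30 min. Each value is the mean of 10 mice. The methods give the PTZ route as s.c. and the table footnote gives it as ip.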
# Rattus norvegicus [13] = experiment: Antinociceptive activity in Sprague-Dawley rat mononeuropathy pain model assessed as increase in injured paw pressure at 30 mg/kg, po after 45 mins by paw pressure test relative to non-treated control; assay type: functional
# Method in brief: (§3)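 Chronic constriction injury: loose ligatures placed on the common sciatic nerve under chloral hydrate; contralateral sham dissection. Tested 14 days after surgery. Paw pressure applied at 32 g/s; threshold taken as the force causing the first struggle; cut-off 250 g; pretest outliers (<40 g or >75 g) excluded. Oral dosing in 10 ml/kg; read at 15, 30 and 45 min; compared with a CMC-treated group.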
# Rattus norvegicus [14] = experiment: Antinociceptive activity in Sprague-Dawley rat mononeuropathy pain model assessed as increase in injured paw pressure at 30 mg/kg, po after 30 mins by paw pressure test relative to non-treated control; assay type: functional; method in brief: as §3
# Rattus norvegicus [15] = experiment: Antinociceptive activity in Sprague-Dawley rat mononeuropathy pain model assessed as increase in injured paw pressure at 30 mg/kg, po after 15 mins by paw pressure test relative to non-treated control; assay type: functional; method in brief: as §3
# Rattus norvegicus [16] = experiment: Toxicity in Sprague-Dawley rat mononeuropathy pain model assessed as effect on contralateral paw pressure at 30 mg/kg, po after 45 mins by paw pressure test; assay type: organism-based; parameters: dose 30 mg/kg, route oral; conditions: in vivo, 0.75 h
# Method in brief: (§4)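 Same sciatic-ligation rat model, 14 days after surgery. Threshold measured on the non-operated contralateral hind paw by analgesimeter at 32 g/s; first-struggle endpoint; 250 g cut-off; pretest rats outside 40–75 g rejected. Compound given po in 10 ml/kg; readings at 15, 30 and 45 min.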
# Rattus norvegicus [17] = experiment: Toxicity in Sprague-Dawley rat mononeuropathy pain model assessed as effect on contralateral paw pressure at 30 mg/kg, po after 30 mins by paw pressure test; assay type: organism-based; parameters: dose 30 mg/kg, route oral; conditions: in vivo, 0.5 h; method in brief: as §4
# Rattus norvegicus [18] = experiment: Toxicity in Sprague-Dawley rat mononeuropathy pain model assessed as effect on contralateral paw pressure at 30 mg/kg, po after 15 mins by paw pressure test; assay type: organism-based; parameters: dose 30 mg/kg, route oral; conditions: in vivo, 0.25 h; method in brief: as §4
inhibition (Bos taurus),pKi [1],Structure (SMILES),Activity (Rattus norvegicus [13]),Activity (Rattus norvegicus [14]),Activity (Rattus norvegicus [15]),Activity (Rattus norvegicus [16]),Activity (Rattus norvegicus [17]),Activity (Rattus norvegicus [18]),also measured
> 80%,7.83,[O-][n+]1nc2c(I)cnn2c2cc(NCCc3ccccc3)ccc21,,,,,,,
> 80%,8.99,CN(Cc1ccccc1)c1ccc2c(c1)n1ncc(I)c1n[n+]2[O-],28.5 g,26.5 g,29.2 g,60.8 g,62.8 g,61.7 g,Time (Mus musculus [2]): 17.9 s; Time (Mus musculus [3]): 10.4 s; Time (Mus musculus [4]): 18.3 s; Time (Mus musculus [5]): 11.8 s; Time (Mus musculus [6]): 16.8 s; Time (Mus musculus [7]): 10.1 s; Time (Mus musculus [8]): 17.3 s; Activity (Mus musculus [9]): Active; Time (Mus musculus [10]): 11.1 s; Activity (Mus musculus [11]): inactive; Activity (Mus musculus [12]): 10%
> 80%,8.80,Cc1cnn2c1nnc1ccc(OCc3ccccc3)cc12,,,,,,,
,,[O-][n+]1nc2c(I)cnn2c2cc(OCc3ccccc3)ccc21,36.4 g,46.5 g,37.1 g,65.1 g,59.2 g,62.7 g,
,8.17,O=C(OCc1cccs1)c1cnn2c1n[n+]([O-])c1ccc(Cl)cc12,32.8 g,35.2 g,33.6 g,60.9 g,57.8 g,59.3 g,
> 80%,8.52,COc1ccccc1COc1ccc2c(c1)n1ncc(C)c1n[n+]2[O-],,,,,,,
> 80%,9.11,COc1ccccc1CNc1ccc2c(c1)n1ncc(C)c1n[n+]2[O-],,,,,,,
> 80%,8.56,Cc1cnn2c1nnc1ccc(NCc3ccccc3)cc12,,,,,,,
